This is an account of results in ChEMBL document CHEMBL4665795, “Synthesis and Evaluation of 4-Hydroxycoumarin Imines as Inhibitors of Class II Myosins” (J Med Chem, 2020).

pIC50, pKd, pKi: −log10 of the molar value. Calls of active or inactive are those of the source. Some results are limits rather than exact numbers.

Data set [1] can be described thus: Inhibition of actin-activated rabbit skeletal muscle myosin 2 assessed as phosphate level incubated for 6 to 24 mins by spectrophotometric method. Set-up: species or system Oryctolagus cuniculus. The essentials: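 Actin-activated ATPase run at 30 °C in assay buffer with 32 µM actin and 2 mM ATP. Phosphate production followed over time by absorbance in stopped-time format. IC50 from four-parameter logistic fit. N is the number of fully independent titrations.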

Data set [2] can be described thus: Selectivity ratio of IC50 for actin-activated bovine heart muscle myosin 2 to IC50 for actin-activated rabbit skeletal muscle myosin 2.
Data set [3] can be described thus: Competitive binding affinity to skeletal myosin S1 (unknown origin) assessed as reduction in Blebbistatin-induced fluorescence intensity incubated for 1 hr by fluorescence based assay. Set-up: species or system Homo sapiens.
Data set [4] can be described thus: Kinetic solubility in pH 7.4 PBS incubated for 1 hr. The format is physicochemical. Conditions: for Kinetic_solubility: buffer, pH 7.4, 1 h.
Another data set has as its system HL-60. Nature of the data set: Cytotoxicity against human HL-60 cells assessed as reduction in cell viability incubated for 48 hrs by hemocytometer based trypan-blue exclusion assay. The note with it: HL-60, 48 h.
The species named for data set [5] is Mus musculus. Nature of the data set: Inhibition of C57Bl6 mouse skeletal muscle myosin assessed as inhibition of phrenic nerve stimulation-induced contraction in mouse diaphragm at 100 uM relative to control. The method, boiled down: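 Mouse phrenic nerve-hemidiaphragm preparation used ex vivo. Muscle contraction evoked by phrenic nerve stimulation, recorded with and without compound.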

A short description of data set [6]: Binding affinity to skeletal myosin S1 (unknown origin) assessed as fluorescence intensity in presence of ATP. Set-up: species or system Homo sapiens. The essentials: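 Skeletal myosin S1 binding read by fluorescence of 2 µM blebbistatin probe (λex 440 nm, em 560 nm) in assay buffer with 1 mM ATP at 22-25 °C. Signal without S1 was subtracted and normalised to Fmax. Direct Kd came from S1 titration fit to a quadratic single-site equation. Competition used 1 µM S1 and 1 hr incubation with analog; IC50 from a four-parameter fit was converted to Ki. N = 1.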

The nature of data set [7]: Inhibition of actin-activated rabbit skeletal muscle myosin 2. Set-up: species or system Oryctolagus cuniculus.
For data set [8], the species on record is Mus musculus. Nature of the data set: Inhibition of C57Bl6 mouse […] assessed as reduction in action potential in mouse diaphragm at 100 uM.
A short description of data set [9]: Half life in pH 7.4 PBS at 100 uM by UV-VIS spectroscopic method. The format is physicochemical.
Data set [10] in a line: Inhibition of rabbit skeletal muscle myosin 2 assessed as reduction in actin-sliding velocity incubated for 1 min by inverted microscopic analysis. Set-up: species or system Oryctolagus cuniculus. The essentials:
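In vitro motility assay at 30 °C with skeletal myosin loaded at 100 µg mL-1 on a coverslip. Fluorescent actin filament sliding velocity recorded across compound concentrations. IC50 obtained by curve fit.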

For orientation: pIC50 means the IC50 on a negative log10 scale, so that one unit is a factor of ten. `C/C(=N\Nc1ccccc1)c1c(O)c2ccccc2oc1=O`: the pIC50 in [1] is 5.70. Also, in data set [2], the Ratio IC50 is 13.5.
The term pKi denotes the Ki on a negative log10 scale, so that one unit is a factor of ten. Take `C/C(=N\Cc1ccccc1)c1c(O)c2ccccc2oc1=O`: the negative-log IC50 (pIC50) in [3] was 5.28; in data set [1] it was 6.10; in the data set on HL-60 it was 3.10. Besides, in data set [3], the pKi is 6.10. In addition, in data set [4], the Kinetic_solubility came out at 103 µM. In addition, the Ratio IC50 in data set [2] came to 9.1.
The term inhibition denotes the drop in the measured response relative to a control, in per cent. As usually defined, the pKd is the Kd on a negative log10 scale, so that one unit is a factor of ten. In the case of `Cc1ccc2c(c1)C(=O)[C@]1(O)CCN(c3ccccc3)C1=N2`, in the data set filed under Mus musculus [5], the inhibition is 99%. Further, the pKd in data set [6] was 6.40. The pIC50 in [7] is 8.00; in [1], 6.30. In addition, the inhibition entry in the data set filed under Mus musculus [8] is “Active”.
As to `C/C(=N\OCc1ccccc1)c1c(O)c2ccccc2oc1=O`, the pIC50 in data set [1] was at most 4.00.
For `C/C(=N\Cc1cccc(C)c1)c1c(O)c2ccccc2oc1=O`, the pIC50 in [1] is 5.00. For the same compound, the Ratio IC50 in data set [2] came to 0.5.
Take `C/C(=N\Cc1ccccc1)c1c(O)c2cc([N+](=O)[O-])ccc2oc1=O`: in data set [1], the pIC50 is at most 4.00.
Regarding `C/C(=N\C(C)C)c1c(O)c2ccccc2[nH]c1=O`, in the data set listed under Mus musculus [5], the inhibition amounted to 18%. In addition, the pIC50 in data set [1] is at most 4.00.
For `CC/C(=N\Cc1ccccc1)c1c(O)c2ccccc2oc1=O`, the negative logarithm of the IC50 (pIC50) in data set [1] was at most 4.00.
For `CCCCC/N=C(\C)c1c(O)c2ccccc2oc1=O`, the pIC50 in data set [1] is 5.70. Besides, in [2], the Ratio IC50 turned out to be 3.3.
Regarding `C/C(=N\Cc1ccc(C)cc1)c1c(O)c2ccccc2oc1=O`, the pIC50 in [1] was 6.10. In addition, the Ratio IC50 in [2] stood at 9.9.
`CCCC/N=C(\C)c1c(O)c2ccccc2n(C)c1=O`: the pIC50 in [1] was at most 4.00.
With `CCCCCC/N=C(\C)c1c(O)c2ccccc2oc1=O`, the pIC50 in [1] is 5.92. The Ratio IC50 in data set [2] turned out to be 2.4.
On to `C/C(=N\Cc1ccccc1)c1c(O)c2ccccc2[nH]c1=O`, for which the inhibition in the data set filed under Mus musculus [5] is 16%. Moreover, the pIC50 in [1] was at most 4.00.
For the compound `C/C(=N\CC(C)C)c1c(O)c2ccccc2oc1=O`, the inhibition in the data set filed under Mus musculus [5] amounted to 22%. The pIC50 in data set [1] was at most 4.00. In addition, the Ratio IC50 in data set [2] is under 0.34.
One may read the half-life as the time needed for the level to fall by half in the phase considered. Read a low half-life as rapid decline. In the case of `C/C(=N\Cc1ccncc1)c1c(O)c2ccccc2oc1=O`, in the data set listed under Mus musculus [5], the inhibition turned out to be 98%. Further, the half-life at 100 µM in [9] is 84 h. In addition, the pIC50 in data set [1] is 5.07. Moreover, in the data set listed under Mus musculus [8], the inhibition result is “inactive”. In addition, the solubility kinetic at 1 h in [4] (PBS, pH 7.4, read-out: Kinetic_solubility) is over 400 µM. Besides, the Ratio IC50 in [2] is over 12.
As to `C/C(=N\C(C)C)c1c(O)c2ccccc2oc1=O`, the inhibition in the data set filed under Mus musculus [5] came out at 94%. In [1], the pIC50 was at most 4.00. For the same compound, in the data set listed under Mus musculus [8], the inhibition result is “Active”.
Take `CC/N=C(\C)c1c(O)c2ccccc2oc1=O`: the pIC50 in [1] was 4.33. In addition, in data set [2], the Ratio IC50 turned out to be 2.1.
Consider `CCCC/N=C(\C)c1c(O)c2ccccc2[nH]c1=O`, for which the inhibition in the data set filed under Mus musculus [5] came to 48%. Also, the pIC50 in [1] was at most 4.00.
Turning to `CCC(C)/N=C(\C)c1c(O)c2ccccc2[nH]c1=O` (configuration not stated), the inhibition in the data set listed under Mus musculus [5] was 98%. In addition, the pIC50 in data set [1] was at most 4.00. In the data set listed under Mus musculus [8], the inhibition entry was “Active”.
In the case of `C/C(=N\Cc1cccnc1)c1c(O)c2ccccc2oc1=O`, in [1], the pIC50 was 5.52. Besides, in data set [2], the Ratio IC50 came to 5.6.
Turning to `C/C(=N\CC(C)C)c1c(O)c2ccccc2[nH]c1=O`, the inhibition in the data set filed under Mus musculus [5] turned out to be 71%. In addition, in data set [1], the pIC50 was at most 4.00. Further, the inhibition entry in the data set filed under Mus musculus [8] is “Active”.
As to `CCCCC/N=C(\C)c1c(O)c2cc([N+](=O)[O-])ccc2oc1=O`, the pIC50 in [1] was at most 4.00.
In the case of `CCC/N=C(\C)c1c(O)c2ccccc2[nH]c1=O`, in the data set listed under Mus musculus [5], the inhibition worked out at 41%. Moreover, in [1], the negative logarithm of the IC50 (pIC50) is at most 4.00.
Regarding `C/C(=N\Cc1ccccn1)c1c(O)c2ccccc2oc1=O`, in the data set listed under Mus musculus [5], the inhibition stood at 86%. For the same compound, in data set [1], the pIC50 was 5.17. For the same compound, the inhibition result in the data set listed under Mus musculus [8] is “Active”. For the same compound, the Ratio IC50 in data set [2] was determined as 3.2.
As for `CCC/N=C(\C)c1c(O)c2ccccc2oc1=O`, the pIC50 in data set [1] was 4.51. The Ratio IC50 in data set [2] is 1.7.
For the compound `CCC(C)/N=C(\C)c1c(O)c2ccccc2oc1=O` (configuration not stated), in the data set listed under Mus musculus [5], the inhibition amounted to 21%. The pIC50 in data set [1] was at most 4.00.
For the compound `CCCC/N=C(\C)c1c(O)c2ccccc2oc1=O`, the inhibition in the data set filed under Mus musculus [5] was determined as 96%. Further, the figures for the pIC50 in data set [10] and in data set [1] were 5.55 and 5.68, respectively. The inhibition entry in the data set filed under Mus musculus [8] was “inactive”. Moreover, the Kinetic_solubility in data set [4] stood at 607 µM. The Ratio IC50 in data set [2] is 2.8.
In the case of `CCCCC/N=C(\C)c1c(O)c2ccccc2[nH]c1=O`, the inhibition in the data set listed under Mus musculus [5] stood at 99%. Also, in [1], the pIC50 is at most 4.00. In addition, the inhibition entry in the data set listed under Mus musculus [8] was “Active”.
`CCC/C(=N\Cc1ccccc1)c1c(O)c2ccccc2oc1=O`: in data set [1], the pIC50 was at most 4.00.
In the case of `C/C(=N\CC1CCCCC1)c1c(O)c2ccccc2[nH]c1=O`, the inhibition in the data set filed under Mus musculus [5] was 72%. Further, the pIC50 in [1] is at most 4.00. Also, the inhibition entry in the data set listed under Mus musculus [8] is “Active”.
In the case of `C/N=C(\C)c1c(O)c2ccccc2oc1=O`, in the data set filed under Mus musculus [5], the inhibition worked out at 80%. For the same compound, the pIC50 in data set [1] was at most 4.00; in the data set with HL-60 it was 3.39. Besides, the inhibition entry in the data set filed under Mus musculus [8] was “Active”.
Consider `CC(=N)c1c(O)c2ccccc2oc1=O`, for which the inhibition in the data set filed under Mus musculus [5] worked out at 73%. Besides, the pIC50 in data set [1] is at most 4.00. Further, in the data set filed under Mus musculus [8], the inhibition result was “Active”.
On to `C/C(=N\CCO)c1c(O)c2ccccc2oc1=O`, for which the inhibition in the data set filed under Mus musculus [5] came to 87%. In addition, the pIC50 was 4.04 in data set [1] and 3.23 with HL-60. For the same compound, the inhibition entry in the data set listed under Mus musculus [8] was “Active”. Besides, the Ratio IC50 in data set [2] was 1.
For the compound `C/C(=N\CCO)c1c(O)c2ccccc2[nH]c1=O`, the inhibition in the data set listed under Mus musculus [5] was found to be 94%. Further, the pIC50 in [1] is at most 4.00. Besides, the inhibition result in the data set filed under Mus musculus [8] was “Active”.
Take `C/C(=N\Cc1ccccc1C)c1c(O)c2ccccc2oc1=O`: the pIC50 in data set [1] was at most 4.00.
As to `C/C(=N\CCCO)c1c(O)c2ccccc2oc1=O`, the inhibition in the data set listed under Mus musculus [5] worked out at 72%. For the same compound, the pIC50 in [1] is 4.51. For the same compound, the inhibition entry in the data set listed under Mus musculus [8] is “Active”. Besides, in data set [2], the Ratio IC50 is 1.2.
